Laboratory results from article PMC7740640 (Xenobiotica; the fate of foreign compounds in biological …, 2020).
Values joined by “and” are separate entries in the source; they are usually repeats but may differ in a detail not shown here. Equal entries are not always repeated.

Key:
Format in all cases: in vitro ADME
CYP2C19 [1] = target: T1, CYP2C19 (Homo sapiens, UniProt P33261); assay: Projected involvement in C152 metabolism in HLM
Method in brief: (§1)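 Calculated values, no new incubations. Each of seven C152-metabolizing P450s has a fractional content in the pooled HLM P450 pool (LC-MS/MS MRM). That fraction is multiplied by its Supersome Vmax (saturation) or by its rate at 30 μM C152 from Hill or Michaelis–Menten parameters. Expected participation (% TNR) is each normalized rate divided by the sum of all seven.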

CYP2C9 [2] = target: T2, CYP2C9 (Homo sapiens, UniProt P11712); assay: C152 metabolism; conditions: for Specific rate: CYP2C9
T2 sequence (P11712 whole entry): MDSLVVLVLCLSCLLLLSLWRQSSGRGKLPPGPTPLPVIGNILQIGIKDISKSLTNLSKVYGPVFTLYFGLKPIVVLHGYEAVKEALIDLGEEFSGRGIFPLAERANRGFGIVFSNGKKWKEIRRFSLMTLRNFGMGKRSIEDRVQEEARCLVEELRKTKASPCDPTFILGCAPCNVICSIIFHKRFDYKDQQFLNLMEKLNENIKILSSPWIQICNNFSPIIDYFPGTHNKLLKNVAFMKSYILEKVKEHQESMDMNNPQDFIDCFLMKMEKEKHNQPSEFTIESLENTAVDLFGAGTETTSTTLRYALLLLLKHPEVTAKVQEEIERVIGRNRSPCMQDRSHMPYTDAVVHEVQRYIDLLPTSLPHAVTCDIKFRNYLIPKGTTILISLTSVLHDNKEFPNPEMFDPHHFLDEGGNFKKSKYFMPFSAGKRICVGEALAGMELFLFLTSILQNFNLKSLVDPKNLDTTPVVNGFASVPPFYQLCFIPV
Method in brief: (§2)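 Human P450s in Supersomes that co-express human CPR and cytochrome b5. Reaction in 0.1 M Na-HEPES pH 7.4 with 60 mM KCl, stirred at 30 °C. C152 0.1–30 μM added from acetone stock; 200 μM NADPH starts it. Fluorescence rise read at 500 nm (isosbestic, mono-demethylation step). Rate is the linear slope over 3–5 min, scaled by the C151–C152 fluorescence difference. Michaelis–Menten or Hill fit, Vmax per P450, 2–6 runs; rate at 30 μM computed from fit.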

CYP3A4 = CYP3A4 (Homo sapiens, UniProt P08684); assay: Projected involvement in C152 metabolism in HLM
CYP3A4, sequence (P08684 2-503 limits assumed): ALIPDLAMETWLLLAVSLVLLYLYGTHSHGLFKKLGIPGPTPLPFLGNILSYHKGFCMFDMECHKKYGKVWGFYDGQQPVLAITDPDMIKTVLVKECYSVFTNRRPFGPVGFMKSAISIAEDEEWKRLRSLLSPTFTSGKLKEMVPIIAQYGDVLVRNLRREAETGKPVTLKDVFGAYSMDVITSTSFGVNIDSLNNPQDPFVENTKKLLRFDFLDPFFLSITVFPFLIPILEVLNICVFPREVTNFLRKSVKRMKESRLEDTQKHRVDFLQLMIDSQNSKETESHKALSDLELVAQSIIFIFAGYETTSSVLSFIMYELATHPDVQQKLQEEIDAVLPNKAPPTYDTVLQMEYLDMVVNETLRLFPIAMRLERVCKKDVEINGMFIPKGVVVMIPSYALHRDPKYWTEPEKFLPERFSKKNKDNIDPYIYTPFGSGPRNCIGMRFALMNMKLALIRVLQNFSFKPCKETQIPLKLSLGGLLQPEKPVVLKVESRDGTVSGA
Method in brief: as §1

[3] = tested on: human liver microsomes (HLM); assay: C152 metabolism
Method in brief: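 Pooled 50-donor mixed-gender human liver microsomes. Continuous single-wavelength fluorimetry at 500 nm in 0.1 M Na-HEPES pH 7.4 with 60 mM KCl, stirred at 30 °C. C152 0.1–30 μM from acetone stock; 200 μM NADPH starts it. Linear slope over 3–5 min, scaled by the C151–C152 fluorescence difference. Normalized to CPR, measured as NADPH-dependent cytochrome c reduction rate. Michaelis–Menten or Hill fit, 2–6 runs.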

CYP2C9 [4] = target: T2, CYP2C9; assay: Projected involvement in C152 metabolism in HLM
Method in brief: as §1

CYP1A2 = target: T3, CYP1A2 (Homo sapiens, UniProt P05177); assay: Projected involvement in C152 metabolism in HLM
T3 sequence (P05177 2-516 limits assumed): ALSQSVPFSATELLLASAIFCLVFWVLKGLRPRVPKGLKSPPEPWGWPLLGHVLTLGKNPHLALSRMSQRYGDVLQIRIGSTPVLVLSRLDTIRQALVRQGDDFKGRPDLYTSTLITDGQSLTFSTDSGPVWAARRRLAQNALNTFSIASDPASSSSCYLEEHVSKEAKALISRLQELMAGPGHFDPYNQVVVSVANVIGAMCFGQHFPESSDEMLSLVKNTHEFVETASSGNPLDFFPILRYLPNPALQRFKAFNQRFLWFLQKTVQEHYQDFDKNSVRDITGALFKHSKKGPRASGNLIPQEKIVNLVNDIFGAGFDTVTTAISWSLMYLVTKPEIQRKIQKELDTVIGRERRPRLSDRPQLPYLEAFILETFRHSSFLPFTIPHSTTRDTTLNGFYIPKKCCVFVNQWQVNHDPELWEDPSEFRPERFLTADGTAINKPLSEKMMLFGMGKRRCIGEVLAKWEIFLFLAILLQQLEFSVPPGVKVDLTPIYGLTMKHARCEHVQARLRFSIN
Method in brief: as §1

CYP2B6 = target: T4, CYP2B6 (Homo sapiens, UniProt P20813); assay: C152 metabolism; conditions: for Specific rate: CYP2B6
T4 sequence (P20813 1-491): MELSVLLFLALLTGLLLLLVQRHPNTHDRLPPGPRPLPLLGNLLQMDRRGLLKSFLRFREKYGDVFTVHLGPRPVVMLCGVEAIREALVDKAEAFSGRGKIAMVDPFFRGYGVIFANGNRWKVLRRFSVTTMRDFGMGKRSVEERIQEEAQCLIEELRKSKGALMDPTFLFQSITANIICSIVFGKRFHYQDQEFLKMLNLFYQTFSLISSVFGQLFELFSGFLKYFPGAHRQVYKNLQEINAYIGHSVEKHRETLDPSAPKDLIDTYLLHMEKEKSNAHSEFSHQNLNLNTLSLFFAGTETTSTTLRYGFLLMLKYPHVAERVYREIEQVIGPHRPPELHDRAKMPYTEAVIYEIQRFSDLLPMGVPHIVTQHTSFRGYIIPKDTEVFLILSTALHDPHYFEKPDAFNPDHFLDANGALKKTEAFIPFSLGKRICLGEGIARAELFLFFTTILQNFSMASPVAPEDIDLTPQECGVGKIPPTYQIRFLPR
Method in brief: as §2

CYP2D6 = CYP2D6 (Homo sapiens, UniProt P10635); assay: C152 metabolism by Supersomes containing CYP2D6; conditions: recombinant CYP2D6 Supersomes
CYP2D6, sequence (P10635 whole entry): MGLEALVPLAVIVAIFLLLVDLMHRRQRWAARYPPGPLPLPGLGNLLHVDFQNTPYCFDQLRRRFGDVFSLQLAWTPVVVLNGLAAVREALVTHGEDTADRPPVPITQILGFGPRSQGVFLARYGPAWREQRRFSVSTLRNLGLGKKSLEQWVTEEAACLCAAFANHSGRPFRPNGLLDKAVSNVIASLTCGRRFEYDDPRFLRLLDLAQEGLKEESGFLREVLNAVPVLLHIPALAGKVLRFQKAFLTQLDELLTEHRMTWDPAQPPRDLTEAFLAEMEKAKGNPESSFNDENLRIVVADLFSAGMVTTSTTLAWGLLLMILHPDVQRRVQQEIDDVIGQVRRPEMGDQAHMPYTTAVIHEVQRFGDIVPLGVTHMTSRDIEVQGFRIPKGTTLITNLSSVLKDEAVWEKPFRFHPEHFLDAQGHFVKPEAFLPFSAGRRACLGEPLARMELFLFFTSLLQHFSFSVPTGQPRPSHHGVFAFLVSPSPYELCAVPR

CYP2C19 [5] = target: T1, CYP2C19; assay: Formation of C151 from C152; conditions: SS(2C19)
Method in brief: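 Probes hold 5–20 pmol P450 in 0.1 M Na-HEPES pH 7.4 with 60 mM KCl. C152 added from 0.5 or 4 mM acetone stock; reaction started with 500 μM NADPH (final), run 5 min at 30 °C with shaking. Quenched with isopropanol containing phenacetin internal standard, then centrifuged. C151 quantified by reverse-phase LC with ESI-positive MRM MS/MS (m/z 230.16→157.2). Michaelis–Menten or Hill fit; normalized per P450 (Supersomes) or CPR (HLM).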

CYP3A5 = CYP3A5 (Homo sapiens, UniProt P20815); assay: Projected involvement in C152 metabolism in HLM
CYP3A5, sequence (P20815 whole entry): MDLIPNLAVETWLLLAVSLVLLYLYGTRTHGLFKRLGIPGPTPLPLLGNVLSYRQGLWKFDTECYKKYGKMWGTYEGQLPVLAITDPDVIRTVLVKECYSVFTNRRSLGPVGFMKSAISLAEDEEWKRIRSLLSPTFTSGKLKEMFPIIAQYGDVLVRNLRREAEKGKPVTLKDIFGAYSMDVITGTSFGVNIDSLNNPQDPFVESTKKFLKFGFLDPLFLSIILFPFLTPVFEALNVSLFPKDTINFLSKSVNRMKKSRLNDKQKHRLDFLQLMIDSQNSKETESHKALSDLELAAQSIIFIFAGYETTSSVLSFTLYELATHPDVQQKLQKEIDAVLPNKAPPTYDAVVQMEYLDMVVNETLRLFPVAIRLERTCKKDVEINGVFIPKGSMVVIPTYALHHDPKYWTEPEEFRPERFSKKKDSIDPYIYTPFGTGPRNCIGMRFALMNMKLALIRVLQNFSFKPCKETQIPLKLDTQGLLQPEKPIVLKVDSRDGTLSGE
Method in brief: as §1

CYP2E1 = CYP2E1 (Homo sapiens, UniProt P05181); assay: C152 metabolism by Supersomes containing CYP2E1; conditions: recombinant CYP2E1 Supersomes
CYP2E1, sequence (P05181 whole entry): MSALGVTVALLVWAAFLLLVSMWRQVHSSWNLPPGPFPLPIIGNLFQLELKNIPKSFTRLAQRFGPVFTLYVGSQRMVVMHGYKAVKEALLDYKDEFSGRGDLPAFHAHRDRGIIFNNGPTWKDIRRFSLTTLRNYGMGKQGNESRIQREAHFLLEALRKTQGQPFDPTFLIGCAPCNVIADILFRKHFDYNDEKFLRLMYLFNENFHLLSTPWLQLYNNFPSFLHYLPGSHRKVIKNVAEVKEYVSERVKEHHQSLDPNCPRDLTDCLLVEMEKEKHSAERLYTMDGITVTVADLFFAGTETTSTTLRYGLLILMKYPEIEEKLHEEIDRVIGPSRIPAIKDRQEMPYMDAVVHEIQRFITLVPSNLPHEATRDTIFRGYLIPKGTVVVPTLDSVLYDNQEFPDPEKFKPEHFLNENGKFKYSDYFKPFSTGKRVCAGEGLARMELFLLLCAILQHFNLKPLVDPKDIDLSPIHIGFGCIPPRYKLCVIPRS

[6] = at saturation of all P450 species
[7] = at saturation of all P450 species, % TNR
[8] = at 30 μM C152, calculated from fit parameters
[9] = at saturation (Vmax in Supersomes)

T1 sequence (P33261 whole entry): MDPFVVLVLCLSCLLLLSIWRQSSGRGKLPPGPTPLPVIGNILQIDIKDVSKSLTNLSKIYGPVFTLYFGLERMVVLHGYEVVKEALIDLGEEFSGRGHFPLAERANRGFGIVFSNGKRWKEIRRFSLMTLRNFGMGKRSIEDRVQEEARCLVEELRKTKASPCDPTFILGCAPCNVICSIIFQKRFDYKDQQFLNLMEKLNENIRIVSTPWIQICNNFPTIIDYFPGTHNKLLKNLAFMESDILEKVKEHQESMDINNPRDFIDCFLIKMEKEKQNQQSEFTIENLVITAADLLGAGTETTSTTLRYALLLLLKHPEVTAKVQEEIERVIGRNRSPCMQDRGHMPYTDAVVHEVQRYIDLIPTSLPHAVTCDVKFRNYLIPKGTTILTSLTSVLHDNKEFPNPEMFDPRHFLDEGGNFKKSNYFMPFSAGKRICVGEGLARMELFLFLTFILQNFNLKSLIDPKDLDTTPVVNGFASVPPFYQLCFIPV

`CN(C)c1ccc2c(C(F)(F)F)cc(=O)oc2c1` [C152, 7-Dimethylamino-4-trifluromethylcoumarin] was tested, and the Normalized rate (CYP2C19 [1]; at 30 μM C152) was 0.026 min⁻¹, the Expected participation (CYP2C19 [1]; at 30 μM C152, % TNR) was 0.2% and 0.22% and the Normalized rate (CYP2C19 [1]; [6]) was 0.031 min⁻¹. The Expected participation (CYP2C19 [1]; [7]) was 0.24%, the Specific rate (CYP2C9 [2]; [8]) was 2.0 min⁻¹ and the Specific rate (CYP2C9 [2]; [9]) was 3.9 min⁻¹. The “Vmax (C152 metabolism, fluorimetric assay)” value (CYP2C9 [2]; SS(2C9), mol C152 per mol P450 per min) was 3.9 ± 1.2 min⁻¹, the Km (CYP2C9 [2]; read-out: KM or S50 (C152 metabolism, fluorimetric assay), SS(2C9), Michaelis-Menten fit, 30 °C, pH 7.4) was 29 ± 8 µM and the Normalized rate (CYP3A4; at 30 μM C152) was 10.3 min⁻¹. The Expected participation (CYP3A4; at 30 μM C152, % TNR) was 84% and 84.75%, the Normalized rate (CYP3A4; [6]) was 10.8 min⁻¹ and the “N, Hill coefficient (C152 metabolism, fluorimetric assay)” value [3] was 1.8±0.3. For the same compound, the “Vmax (C152 metabolism, fluorimetric assay)” value ([3]; normalized per concentration of CPR) was 58 ± 24 min⁻¹, the Km ([3]; read-out: KM or S50 (C152 metabolism, fluorimetric assay), Hill fit (S50), 30 °C, pH 7.4) was 4.5 ± 1.5 µM and the “Fraction of C151 formed, Fluorimetry” value ([3]; scanning fluorimetry with PCA) was 5.7±2.0%. The Normalized rate (CYP2C9 [4]; at 30 μM C152) was 0.496 min⁻¹, the Expected participation (CYP2C9 [4]; at 30 μM C152, % TNR) was 4% and 4.08% and the Normalized rate (CYP2C9 [4]; [6]) was 0.981 min⁻¹. For the same compound, the Normalized rate (CYP1A2; at 30 μM C152) was 0.375 min⁻¹, the Expected participation (CYP1A2; at 30 μM C152, % TNR) was 3.08% and the Normalized rate (CYP1A2; [6]) was 0.412 min⁻¹. It also gave an Expected participation (CYP1A2; [7]) of 3.10%, a Specific rate (CYP2B6; [8]) of 46.6 min⁻¹ and a Specific rate (CYP2B6; [9]) of 49.3 min⁻¹. For the same compound, the “Vmax (C152 metabolism, fluorimetric assay)” value (CYP2B6; SS(2B6), mol C152 per mol P450 per min) was 49 ± 11 min⁻¹, the “Fraction of C151 formed, Fluorimetry” value (CYP2B6; SS(2B6), scanning fluorimetry with PCA) was 7.3±3.4% and the Km (CYP2B6; read-out: KM or S50 (C152 metabolism, fluorimetric assay), SS(2B6), Michaelis-Menten fit, 30 °C, pH 7.4) was 1.8 ± 0.2 µM. For the same compound, the “activity with C152” value (CYP2D6) was “no detectable activity”, the “Fraction of C151 formed, LC-MS” value (CYP2C19 [5]; C151 formed over total C152 metabolized) was 5.6±0.4% and the “Vmax (Formation of C151, LC-MS)” value (CYP2C19 [5]; mol C151 formed per mol P450 per min) was 0.43 ± 0.03 min⁻¹. The Km (CYP2C19 [5]; read-out: KM or S50 (Formation of C151, LC-MS), Michaelis-Menten fit) was 6.7 ± 1.5 µM, the Normalized rate (CYP3A5; at 30 μM C152) was 0.074 min⁻¹ and the Expected participation (CYP3A5; at 30 μM C152, % TNR) was 0.61%. For the same compound, the Normalized rate (CYP3A5; [6]) was 0.120 min⁻¹, the Expected participation (CYP3A5; [7]) was 0.91% and the “activity with C152” value (CYP2E1) was “no detectable activity”.
